Among the data in ChEMBL document CHEMBL1817567, “Design of benzimidazole- and benzoxazole-2-thione derivatives as inhibitors of bacterial hyaluronan lyase” (Eur J Med Chem, 2011) are inhibition, IC50 and solubility values, retold here.

Values after ≈ are worked out from the molar mass of the structure shown. Active and inactive are the calls of the source. The calls are words filed in the database; no cut-off is given here.

Data set [1] concerns Streptococcus agalactiae. Put plainly: Inhibition of Streptococcus agalactiae 4755 hyaluronidase at 200 uM after 30 mins at pH 5.0 by turbidimetric analysis. In outline: (§1)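 SagHyal4755 (2.9 ng) with BSA and hyaluronan (2 mg/ml stock) in citrate–phosphate/NaCl buffer pH 5.0, 3.8% DMSO final, 30 min at 37 °C. Stopped by alkaline 2.5% CTAB, then 20 min at 25 °C. Residual-substrate turbidity read at 600 nm; no-inhibitor sample = 100%, no-enzyme sample = 0% activity. Enzyme-free compound controls were run.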

In data set [2] the target is T1, Hyaluronidase (Bos taurus) (UniProt Q8SQG8+Q5E985). Put plainly: Inhibition of bovine testes hyaluronidase at 2000 uM after 30 mins at pH 5 by turbidimetric analysis. The class given is protein assay.
The target of data set [3] is T1, Hyaluronidase (Bos taurus). Put plainly: Inhibition of bovine testes hyaluronidase at 180 uM after 30 mins at pH 5 by turbidimetric analysis. The class given is protein assay.
In data set [4] the target is T1, Hyaluronidase (Bos taurus). Put plainly: Inhibition of bovine testes hyaluronidase at 80 uM after 30 mins at pH 5 by turbidimetric analysis. The class given is protein assay.
Data set [5] in a line: Inhibition of Streptococcus agalactiae 4755 hyaluronidase at pH 7.4 after 3 hrs by turbidimetric analysis. In outline: (§2)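 Same turbidimetric hyaluronan-lyase assay at pH 7.4 (citrate–phosphate/NaCl): SagHyal4755 2.9 ng, hyaluronan (2 mg/ml stock), BSA, 3.8% DMSO final, 3 h at 37 °C. CTAB (2.5%, in 0.5 M NaOH) precipitation, 20 min at 25 °C, A600. Activity scaled between no-inhibitor and no-enzyme samples.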

In data set [6] the target is T1, Hyaluronidase (Bos taurus). Description: Inhibition of bovine testes hyaluronidase at 170 uM after 30 mins at pH 5 by turbidimetric analysis. The class given is protein assay.
Data set [7] has as its target T1, Hyaluronidase (Bos taurus). Put plainly: Inhibition of bovine testes hyaluronidase at 130 uM after 30 mins at pH 5 by turbidimetric analysis. The class given is protein assay.
Data set [8] addresses T1, Hyaluronidase (Bos taurus). Description: Inhibition of bovine testes hyaluronidase at 4200 uM after 30 mins at pH 5 by turbidimetric analysis. The class given is protein assay.
Data set [9] concerns the target T1, Hyaluronidase (Bos taurus). Put plainly: Inhibition of bovine testes hyaluronidase at 63 uM after 30 mins at pH 5 by turbidimetric analysis. The class given is protein assay.
The target of data set [10] is T1, Hyaluronidase (Bos taurus). Put plainly: Inhibition of bovine testes hyaluronidase at 190 uM after 30 mins at pH 5 by turbidimetric analysis. The class given is protein assay.
Data set [11] addresses T1, Hyaluronidase (Bos taurus). Put plainly: Inhibition of bovine testes hyaluronidase at 49 uM after 30 mins at pH 5 by turbidimetric analysis. The class given is protein assay.
Data set [12] concerns the target T1, Hyaluronidase (Bos taurus). Description: Inhibition of bovine testes hyaluronidase at 400 uM after 30 mins at pH 5 by turbidimetric analysis. The class given is protein assay.
Data set [13] addresses T1, Hyaluronidase (Bos taurus). Put plainly: Inhibition of bovine testes hyaluronidase at 3800 uM after 30 mins at pH 5 by turbidimetric analysis. The class given is protein assay.
Data set [14] concerns the target T1, Hyaluronidase (Bos taurus). Put plainly: Inhibition of bovine testes hyaluronidase at 150 uM after 30 mins at pH 5 by turbidimetric analysis. The class given is protein assay.
Data set [15] deals with T1, Hyaluronidase (Bos taurus). Put plainly: Inhibition of bovine testes hyaluronidase at 100 uM after 30 mins at pH 5 by turbidimetric analysis. The class given is protein assay.
In data set [16] the target is T1, Hyaluronidase (Bos taurus). Put plainly: Inhibition of bovine testes hyaluronidase at 460 uM after 30 mins at pH 5 by turbidimetric analysis. The class given is protein assay.
The target in data set [17] is T1, Hyaluronidase (Bos taurus). Put plainly: Inhibition of bovine testes hyaluronidase at 380 uM after 30 mins at pH 5 by turbidimetric analysis. The class given is protein assay.
Data set [18] concerns the target T1, Hyaluronidase (Bos taurus). Put plainly: Inhibition of bovine testes hyaluronidase at 200 uM after 30 mins at pH 5 by turbidimetric analysis. The class given is protein assay.
A short description of data set [19]: Aqueous solubility of the compound in water. The class given is physicochemical. A digest of the protocol: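 Turbidity at 600 nm of test compound in DMSO added to citrate–phosphate buffer (pH 5 and pH 7.4), water and BSA (0.2 mg/ml stock), at various concentrations, read against a water reference. Enzyme testing used only concentrations showing no turbidity.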

For data set [20], the system named is Streptococcus agalactiae. Description: Inhibition of Streptococcus agalactiae 4755 hyaluronidase at 460 uM after 30 mins at pH 5.0 by turbidimetric analysis. A digest of the protocol:
as §1

Data set [21] relates to Streptococcus agalactiae. Put plainly: Inhibition of Streptococcus agalactiae 4755 hyaluronidase at 190 uM after 30 mins at pH 5.0 by turbidimetric analysis. A digest of the protocol: as §1
The subject of data set [22] is Streptococcus agalactiae. Description: Inhibition of Streptococcus agalactiae 4755 hyaluronidase at 200 uM after 3 hrs at pH 7.4 by turbidimetric analysis. In outline: as §2
Data set [23] deals with Streptococcus agalactiae. Description: Inhibition of Streptococcus agalactiae 4755 hyaluronidase at 49 uM after 30 mins at pH 5.0 by turbidimetric analysis. In outline:
as §1

For data set [24], the system named is Streptococcus agalactiae. Put plainly: Inhibition of Streptococcus agalactiae 4755 hyaluronidase at 400 uM after 30 mins at pH 5.0 by turbidimetric analysis. A digest of the protocol: as §1
Data set [25] relates to Streptococcus agalactiae. Description: Inhibition of Streptococcus agalactiae 4755 hyaluronidase at 180 uM after 30 mins at pH 5.0 by turbidimetric analysis. In outline:
as §1

In data set [26] the test system is Streptococcus agalactiae. Description: Inhibition of Streptococcus agalactiae 4755 hyaluronidase at 380 uM after 30 mins at pH 5.0 by turbidimetric analysis. In outline:
as §1

Usually inhibition stands for the percentage by which the read-out fell short of the control. What is called IC50 is the concentration that gives 50% inhibition. As usually defined, the solubility is the concentration that dissolves in the medium under given conditions. Higher therefore signals a readily soluble substance. Compound `COC(=O)c1ccc2oc(=S)n(C(=O)CCc3ccccc3)c2c1` returned an inhibition in the data set on Streptococcus agalactiae [1] of 56%. Besides, the inhibition result in data set [2], in data set [3], in [4], in [6], in [7] and in [8] was “inactive” in each case. Besides, the inhibition entry in data set [9], in [10], in data set [11], in data set [12], in [13] and in [14] was “inactive” each time. In addition, the inhibition entry in data set [15], in data set [16], in [17] and in data set [18] was “inactive” each time. In addition, half-maximal inhibition in data set [5] (IC50) required 21 µM. In data set [19], this compound returned a solubility of 200 µM (≈ 68.3 µg/mL).
For `CC(=O)n1c(=S)[nH]c2ccccc21`, the inhibition entry in data set [2], in [3], in data set [4], in data set [6], in data set [7] and in data set [8] was “inactive” throughout. Also, the inhibition entry in data set [9], in [10], in data set [11], in [12], in data set [13] and in data set [14] was “inactive” in each case. Besides, the inhibition entry in data set [15], in data set [16], in data set [17] and in data set [18] was “inactive” each time. In data set [5], this compound came in with an IC50 of 17 µM. Besides, the inhibition in the data set on Streptococcus agalactiae [20] was found to be 20%. In data set [19], this compound had a solubility of 460 µM (≈ 88.4 µg/mL).
Regarding `CCCC(=O)n1c(=S)[nH]c2ccccc21`, the inhibition result in [2], in data set [3], in [4], in data set [6], in [7] and in data set [8] was “inactive” each time. In addition, the inhibition result in data set [9], in data set [10], in [11], in data set [12], in data set [13] and in [14] was “inactive” each time. Also, the inhibition result in data set [15], in [16], in data set [17] and in [18] was “inactive” in each case. Also, the IC50 in data set [5] stood at 20 µM. This compound also displayed an inhibition with Streptococcus agalactiae [21] of 7%. The compound also displayed a solubility in data set [19] of 190 µM (≈ 41.9 µg/mL).
Take `CC(=O)n1c(=O)n(C(C)=O)c2ccccc21`: the inhibition result (with Streptococcus agalactiae [1]; in [2]; in data set [3]; in data set [4]; in data set [6]; in data set [7]) was “inactive” each time. For the same compound, the inhibition entry in data set [8], in data set [9], in [10], in data set [11], in data set [12] and in data set [13] was “inactive” each time. The inhibition entry in data set [14], in data set [15], in data set [16], in data set [17] and in [18] was “inactive” in each case. In the data set with Streptococcus agalactiae [22], this compound registered an inhibition of 10%. The solubility in data set [19] worked out at 200 µM (≈ 43.6 µg/mL).
Take `CCCCCC(=O)n1c(=S)n(C(C)=O)c2ccccc21`: the inhibition result in [2], in data set [3], in data set [4], in data set [6], in data set [7] and in [8] was “inactive” each time. The inhibition result in [9], in data set [10], in data set [11], in data set [12], in data set [13] and in data set [14] was “inactive” throughout. The inhibition entry in data set [15], in data set [16], in data set [17] and in [18] was “inactive” throughout. This compound returned a 50% inhibitory concentration (IC50) in data set [5] of 12 µM. The inhibition with Streptococcus agalactiae [23] worked out at 50%. For the same compound, the solubility in data set [19] came out at 49 µM (≈ 14.2 µg/mL).
With `O=C(c1cccc(Cl)c1)n1c(=S)[nH]c2ccccc21`, the inhibition result in [2], in [3], in [4], in data set [6], in data set [7] and in [8] was “inactive” in each case. The inhibition result in [9], in data set [10], in data set [11], in [12], in data set [13] and in data set [14] was “inactive” throughout. The inhibition entry in [15], in data set [16], in data set [17] and in data set [18] was “inactive” in each case. In data set [5], this compound yielded an IC50 of 70 µM. Besides, in the data set on Streptococcus agalactiae [24], the inhibition was determined as 16%. This compound also displayed a solubility in data set [19] of 400 µM (≈ 116 µg/mL).
`CCC(=O)n1c(=S)[nH]c2ccccc21`: the inhibition entry in [2], in data set [3], in [4], in data set [6], in [7] and in data set [8] was “inactive” throughout. The inhibition entry in [9], in data set [10], in [11], in data set [12], in data set [13] and in data set [14] was “inactive” throughout. Further, the inhibition entry in data set [15], in [16], in data set [17] and in data set [18] was “inactive” each time. The same compound gave an IC50 in data set [5] of 26 µM. The compound further displayed an inhibition in the data set on Streptococcus agalactiae [25] of 4%. The solubility in data set [19] turned out to be 180 µM (≈ 37.1 µg/mL).
Take `CCn1c(=S)n(C(C)=O)c2ccccc21`: the inhibition entry in data set [2], in data set [3], in [4], in data set [6], in data set [7] and in [8] was “inactive” in each case. Also, the inhibition result in [9], in data set [10], in data set [11], in data set [12], in data set [13] and in [14] was “inactive” each time. The inhibition entry in [15], in data set [16], in data set [17] and in data set [18] was “inactive” throughout. The IC50 in data set [5] is 19 µM. In the data set on Streptococcus agalactiae [26], this compound came in with an inhibition of 10%. In [19], this compound yielded a solubility of 380 µM (≈ 83.7 µg/mL).
